Results from ChEMBL document CHEMBL1126988, “Quinolone antibacterials containing the new 7-[3-(1-aminoethyl)-1- pyrrolidinyl] side chain: the effects of the 1-aminoethyl moiety and its stereochemical configurations on potency and in vivo efficacy” (J Med Chem, 1993).
≈ marks a conversion by molar mass, not a printed value.

Columns and labels:
Format in all cases: functional
Staphylococcus aureus [1] = assay: Minimum inhibitory concentration was evaluated in vitro against Staphylococcus aureus H 228
Procedure, shortened: (§1)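 Standard microtitration broth assay against a panel of 10 Gram-positive and Gram-negative organisms. MIC read in µg/mL and averaged over multiple experiments.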

Streptococcus pneumoniae = assay: Minimum inhibitory concentration was evaluated in vitro against Streptococcus pneumoniae SV-1; procedure, shortened: as §1
Enterobacter cloacae = assay: Minimum inhibitory concentration in vitro against Enterobacter cloacae MA 2646
Escherichia coli = assay: Antibacterial activity in vitro against Escherichia coli Vogel; procedure, shortened: as §1
Staphylococcus aureus [2] = assay: Minimum inhibitory concentration was evaluated in vitro against Staphylococcus aureus UC 76; procedure, shortened: as §1
Providencia rettgeri = assay: Minimum inhibitory concentration was evaluated in vitro against Providencia rettgeri M1771; procedure, shortened: as §1
Streptococcus pyogenes [3] = assay: Antibacterial activity measured as mouse protection against Streptococcus pyogenes C 203 after subcutaneous administration; conditions: for ED50: Streptococcus pyogenes, C 203, sc, read-out: PD50
Enterococcus faecalis = assay: Minimum inhibitory concentration was evaluated in vitro against Enterococcus faecalis MGH-2; procedure, shortened: as §1
Pseudomonas aeruginosa = assay: Minimum inhibitory concentration was evaluated in vitro against Pseudomonas aeruginosa UI-18; procedure, shortened: as §1
Streptococcus pyogenes [4] = assay: Minimum inhibitory concentration was evaluated in vitro against Streptococcus pyogenes C 203; procedure, shortened: as §1
Klebsiella pneumoniae = assay: Minimum inhibitory concentration was evaluated in vitro against Klebsiella pneumoniae MGH2; procedure, shortened: as §1
Streptococcus pyogenes [5] = assay: Compounds were evaluated in vivo for antibacterial activity for mouse protection against Streptococcus pyogenes C 203 after oral administration; conditions: for ED50: Streptococcus pyogenes, C 203, po, read-out: PD50
[6] = Staphylococcus aureus, read-out: MIC
[7] = Streptococcus pneumoniae, read-out: MIC
[8] = Enterobacter cloacae, read-out: MIC
[9] = Escherichia coli, read-out: MIC
[10] = Providencia rettgeri, read-out: MIC
[11] = Enterococcus faecalis, read-out: MIC
[12] = Pseudomonas aeruginosa, read-out: MIC
[13] = Streptococcus pyogenes, read-out: MIC
[14] = Klebsiella pneumoniae, read-out: MIC

Compound	MIC (Staphylococcus aureus [1]; [6]) [µg/mL]	MIC (Streptococcus pneumoniae; [7]) [µg/mL]	MIC (Enterobacter cloacae; [8]) [µg/mL]	MIC (Escherichia coli; [9]) [µg/mL]	MIC (Staphylococcus aureus [2]; [6]) [µg/mL]	MIC (Providencia rettgeri; [10]) [µg/mL]	ED50 (Streptococcus pyogenes [3]) [mg/kg]	MIC (Enterococcus faecalis; [11]) [µg/mL]	MIC (Pseudomonas aeruginosa; [12]) [µg/mL]	MIC (Streptococcus pyogenes [4]; [13]) [µg/mL]	MIC (Klebsiella pneumoniae; [14]) [µg/mL]	MIC (Streptococcus pneumoniae) [µg/mL]	PD50 (Streptococcus pyogenes [3]) [mg/kg]	PD50 (Streptococcus pyogenes [5]) [mg/kg]	MIC (Staphylococcus aureus [1]) [µg/mL]	MIC (Enterobacter cloacae) [µg/mL]	MIC (Escherichia coli) [µg/mL]	MIC (Staphylococcus aureus [2]) [µg/mL]	MIC (Providencia rettgeri) [µg/mL]	MIC (Enterococcus faecalis) [µg/mL]	further results
COc1c(N2CC[C@@H]([C@H](C)N)C2)c(F)cc2c(=O)c(C(=O)O)cn(C3CC3)c12	0.05 (≈ 0.128 µM)	0.025 (≈ 0.0642 µM)	0.8 (≈ 2.05 µM)	0.4 (≈ 1.03 µM)	0.013 (≈ 0.0334 µM)	0.4 (≈ 1.03 µM)	6	0.05 (≈ 0.128 µM)	1.6 (≈ 4.11 µM)	0.025 (≈ 0.0642 µM)	0.4 (≈ 1.03 µM)	–	–	–	–	–	–	–	–	–	–
COc1c(N2CCC(CN)C2)c(F)cc2c(=O)c(C(=O)O)cn(C3CC3)c12 (stereo unspecified)	0.025 (≈ 0.0666 µM)	0.003 (≈ 0.00799 µM)	0.05 (≈ 0.133 µM)	0.05 (≈ 0.133 µM)	0.003 (≈ 0.00799 µM)	0.1 (≈ 0.266 µM)	0.6	0.013 (≈ 0.0346 µM)	0.8 (≈ 2.13 µM)	0.003 (≈ 0.00799 µM)	0.1 (≈ 0.266 µM)	–	–	–	–	–	–	–	–	–	ED50 (Streptococcus pyogenes [5]): 11 mg/kg
CN[C@@H](C)[C@H]1CCN(c2cc3c(cc2F)c(=O)c(C(=O)O)cn3C2CC2)C1	1.6 (≈ 4.28 µM)	0.4 (≈ 1.07 µM)	0.4 (≈ 1.07 µM)	0.4 (≈ 1.07 µM)	0.2 (≈ 0.536 µM)	3.1 (≈ 8.3 µM)	–	0.8 (≈ 2.14 µM)	6.3 (≈ 16.9 µM)	0.4 (≈ 1.07 µM)	0.8 (≈ 2.14 µM)	–	–	–	–	–	–	–	–	–	–
CN[C@H](C)[C@H]1CCN(c2cc3c(cc2F)c(=O)c(C(=O)O)cn3C2CC2)C1	0.4 (≈ 1.07 µM)	–	0.2 (≈ 0.536 µM)	0.2 (≈ 0.536 µM)	0.05 (≈ 0.134 µM)	0.8 (≈ 2.14 µM)	–	0.2 (≈ 0.536 µM)	3.1 (≈ 8.3 µM)	0.1 (≈ 0.268 µM)	0.4 (≈ 1.07 µM)	0.2 (≈ 0.536 µM)	7	82	–	–	–	–	–	–	–
C[C@H](N)[C@H]1CCN(c2c(F)c(N)c3c(=O)c(C(=O)O)cn(C4CC4)c3c2F)C1 (stereo in doubt; 32F-S,R)	–	–	–	–	–	–	–	–	–	–	–	0.013 (≈ 0.0331 µM)	4	14	0.025 (≈ 0.0637 µM)	0.1 (≈ 0.255 µM)	0.05 (≈ 0.127 µM)	0.006 (≈ 0.0153 µM)	0.2 (≈ 0.51 µM)	0.05 (≈ 0.127 µM)	MIC (Pseudomonas aeruginosa): 0.8 µg/mL (≈ 2.04 µM); MIC (Streptococcus pyogenes [4]): 0.013 µg/mL (≈ 0.0331 µM); MIC (Klebsiella pneumoniae): 0.1 µg/mL (≈ 0.255 µM)
CCN[C@H](C)[C@H]1CCN(c2cc3c(cc2F)c(=O)c(C(=O)O)cn3C2CC2)C1 (mixture of isomers; form 1)	–	–	–	–	–	–	–	–	–	–	–	0.2	–	–	0.4	0.4	0.4	0.2	1.6	0.4	MIC (Pseudomonas aeruginosa): 6.3 µg/mL; MIC (Streptococcus pyogenes [4]): 0.2 µg/mL; MIC (Klebsiella pneumoniae): 0.8 µg/mL
CN[C@@H](C)[C@@H]1CCN(c2nc3c(cc2F)c(=O)c(C(=O)O)cn3C2CC2)C1	–	–	–	–	–	–	–	–	–	–	–	0.1 (≈ 0.267 µM)	5	11	0.2 (≈ 0.534 µM)	0.1 (≈ 0.267 µM)	0.1 (≈ 0.267 µM)	0.05 (≈ 0.134 µM)	0.8 (≈ 2.14 µM)	0.2 (≈ 0.534 µM)	MIC (Pseudomonas aeruginosa): 1.6 µg/mL (≈ 4.27 µM); MIC (Streptococcus pyogenes [4]): 0.1 µg/mL (≈ 0.267 µM); MIC (Klebsiella pneumoniae): 0.2 µg/mL (≈ 0.534 µM)
CN[C@@H](C)[C@H]1CCN(c2c(F)c(N)c3c(=O)c(C(=O)O)cn(C4CC4)c3c2F)C1	0.8 (≈ 1.97 µM)	0.8 (≈ 1.97 µM)	0.4 (≈ 0.984 µM)	0.4 (≈ 0.984 µM)	0.4 (≈ 0.984 µM)	1.6 (≈ 3.94 µM)	–	1.6 (≈ 3.94 µM)	3.1 (≈ 7.63 µM)	1.6 (≈ 3.94 µM)	0.8 (≈ 1.97 µM)	–	–	–	–	–	–	–	–	–	–
CCN[C@H](C)[C@@H]1CCN(c2c(F)cc3c(=O)c(C(=O)O)cn(C4CC4)c3c2C(F)(F)F)C1	0.05 (≈ 0.11 µM)	0.05 (≈ 0.11 µM)	1.6 (≈ 3.51 µM)	0.8 (≈ 1.76 µM)	0.05 (≈ 0.11 µM)	3.1 (≈ 6.81 µM)	0.8	0.1 (≈ 0.22 µM)	6.3 (≈ 13.8 µM)	0.1 (≈ 0.22 µM)	1.6 (≈ 3.51 µM)	–	–	–	–	–	–	–	–	–	ED50 (Streptococcus pyogenes [5]): 2 mg/kg
